Compounds with a hit are over-represented: about 0.79% of the library has one in this group of screens.
mIAP activ: increases mouse intestinal alkaline phosphatase activity | activation factor at 10 µM | actives 0.24% (n = 330,000) | muIAP, CDP-Star luminescence, 30 min; active compounds read high; 1 = vehicle-only enzyme signal, 0 = enzyme-free wells;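 active = activation factor of at least 2 at 20 µM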
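Assay system: mouse IAP enzyme; reagent: chemiluminescent substrate CDP-Star; dosing: test compounds delivered from DMSO solution; schedule: 30 min at room temperature; measured by: luminescence from enzymatic CDP-Star hydrolysis; controls: DMSO-only wells and no-enzyme negative control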
hIAP block: blocks human intestinal alkaline phosphatase | P09923 | purified IAP, CDP-Star luminescence, 30 min | inhibition, % at 10 µM | actives 0.12% (n = 330,000);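 active = inhibition reaching a set limit with compound at 10 µM in the primary screen, cut at about 35% in these data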;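 note: plate controls were DMSO wells with enzyme for no effect and no-enzyme buffer wells for full effect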
Target sequence (P09923 whole entry, looked up): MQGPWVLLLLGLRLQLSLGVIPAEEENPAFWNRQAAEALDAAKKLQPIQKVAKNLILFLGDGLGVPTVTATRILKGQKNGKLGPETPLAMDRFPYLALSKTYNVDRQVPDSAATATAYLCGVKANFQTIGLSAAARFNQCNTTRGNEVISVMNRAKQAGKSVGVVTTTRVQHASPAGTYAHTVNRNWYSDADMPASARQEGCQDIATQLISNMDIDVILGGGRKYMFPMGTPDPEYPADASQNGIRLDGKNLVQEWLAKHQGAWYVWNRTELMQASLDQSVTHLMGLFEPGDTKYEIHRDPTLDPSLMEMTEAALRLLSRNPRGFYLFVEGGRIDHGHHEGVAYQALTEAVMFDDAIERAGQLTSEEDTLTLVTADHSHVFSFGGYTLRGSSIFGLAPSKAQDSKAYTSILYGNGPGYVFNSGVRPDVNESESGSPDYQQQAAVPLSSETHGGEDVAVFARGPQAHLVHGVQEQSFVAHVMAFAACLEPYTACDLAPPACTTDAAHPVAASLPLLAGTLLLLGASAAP
hIAP activ: increases human intestinal alkaline phosphatase activity; P09923; purified human IAP, CDP-Star luminescence, 30 min; active compounds read high; 1 = vehicle-only enzyme, 0 = enzyme-free background; activation factor at 10 µM; actives 0.16% (n = 330,000); AID 2524;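 active = activation factor of the enzyme at least 2-fold when tested at 20 µM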
mIAP inh: mouse IAP inhibition. purified mouse IAP, CDP-Star luminescence, 30 min. inhibition, % at 10 µM. actives 0.2% (n = 330,000);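 active = inhibition of at least 40% at 10 µM in the primary screen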;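 note: plate controls were DMSO with enzyme for no effect and no enzyme wells for full effect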
bIAP activator: increases bovine intestinal alkaline phosphatase activity. activation factor at 20 µM. AID 1016. purified bovine IAP, CDP-star luminescence, 30 min; active compounds read high; fold of DMSO-control signal, blank-subtracted. actives 0.17% (n = 200,000);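 active = activation factor of 2 or more at 20 µM, a signal rise over negative controls twice the positive control's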
bIAP inhibitor: intestinal alkaline phosphatase (bovine) inhibition; inhibition, % at 20 µM; purified bovine IAP, CDP-star luminescence, 30 min; 190,000 tested, under 10 active; AID 1019;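 active = over 50% inhibition of intestinal alkaline phosphatase at 20 µM in the single-dose screen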
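Incubation: 30 min reaction at room temperature / Material: purified bovine intestinal alkaline phosphatase (IAP) enzyme / Input: enzyme at 1/65,000,000 dilution / Dosing: 20 µM single dose / Signal: CDP-star luminescence signal / Reagent: CDP-star chemiluminescent phosphatase substrate, 30 µM final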
hIAP act confirm: human IAP activation confirmation; actives 10% (n = 880); activation (%Activity, negative = activation), % at 8.3 µM; purified IAP, CDP-Star luminescence, 30 min; active compounds read low; shares compounds with hIAP activ;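 active = at least twofold enzyme activation in any of six single-dose repeats, which the averaged readout prints as negative percent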
An asterisk follows results filed as active; i = inactive; · = no result given.

SMILES	mIAP activ	hIAP block	hIAP activ	mIAP inh	bIAP activator	bIAP inhibitor	hIAP act confirm
O=C(O)c1ccccc1C(=O)Nc1cc(-c2ccccc2)[nH]n1	0.885	38.6*	0.614	11.5	·	·	61.7
CCOC(CNC(=O)Cc1c(C)nc2c(-c3ccccc3)c(C)nn2c1C)OCC	0.982	6.4	0.936	1.8	1.2	-18.0	·
CCc1ccc(OCC(=O)Nc2ncn[nH]2)cc1	1.02	-106.1	2.06*	-2.1	1.8	-75.1	0.9
CCc1ccc(N/C(N)=N/c2nc(CSc3ncccn3)cc(=O)[nH]2)cc1	1	-102.8	2.03*	-0.1	1	-4.0	-43.9
O=C(N/N=C/c1cccc([N+](=O)[O-])c1)c1nc2ccccc2c(=O)[nH]1	0.743	-139.7	2.4*	25.7	·	·	33.3
C/C(=N\NC(=O)C1CC1)c1ccccc1Br	1.02	35.1*	0.649	-2.1	·	·	-30.1
CC(NC(=O)CSc1ncccn1)c1ccccc1 (stereo not given)	1.05	66.7*	0.333	-4.9	0.9	6.6	0.1
CN1CCS/C1=C\C=C1/SC(=S)N(CC(=O)O)C1=O	·	·	·	·	0.4	·	·
Cn1c(CNC(=O)CCNC(=O)c2cccc(Br)c2)cc(=O)n(C)c1=O	0.949	36.9*	0.631	5.1	·	·	0.9
C/C(=N/NC(=O)c1ccc(Cn2cccn2)o1)c1cccc(NC(=O)c2ccncc2)c1	1.05	46.0*	0.54	-4.9	·	·	-100.7*
Cc1ccc(-n2nc3c(=O)n(CCCC(=O)N4CCC(C(N)=O)CC4)nc(C)c3c2C)cc1	1.12	0.2	0.998	-11.7	·	·	·
O=C(N/N=C/c1ccccc1Br)c1cccc(S(=O)(=O)N2CCOCC2)c1	1.11	-9.2	1.09	-11.4	·	·	·
CCOC(=O)C1CCN(C(=O)CCC(=O)NNc2nc3ccccc3c3nc(C)nn23)CC1	0.812	-174.8	2.75*	18.8	·	·	-2.5
Cc1nnc(SCC(=O)NCc2ccccc2)n1-c1ccccc1	1.08	-0.2	1	-7.9	0.9	5.7	·
O=C(N/N=C/c1ccc(O)c(O)c1)c1cc(-c2ccccc2)nc2ccccc12	0.714	77.6*	0.224	28.6	·	·	26.6
CCCn1c(=O)c(C(=O)NNC(=O)c2ccc(Cl)cc2Cl)c(O)c2ccccc21	0.969	-194.8	2.95*	3.1	·	·	-67.7
CCCC1=NN2C(=N)/C(=C\c3cc(C)n(Cc4ccccc4)c3C)C(=O)N=C2S1	1	0.8	0.992	-0.2	·	·	·
C=CC[C@H](CC(=O)NCCO)C(=O)NCCOC(=O)[C@@H](CC=C)CC(=O)OC(C)(C)C	1.07	8.4	0.916	-7.4	·	·	·
CC1CC(C)CN(CC(=O)NNC(=O)COc2ccc(Cl)cc2)C1 (stereo not given)	1.14	-87.4	1.87	-14.3	·	·	·
CCCc1nnc(SCC(=O)O)n1CC	0.945	7.3	0.927	5.5	·	·	·
COc1cccc(NC(=O)CCC2CCN(C(=O)c3scnc3C)CC2)c1	1.01	0.0	1	-0.6	·	·	·
CSc1cccc(NC(=O)C2CCCN(S(=O)(=O)c3ccc(F)cc3)C2)c1 (stereo not given)	1.35	-14.8	1.15	-35.2	0.9	12.0	·
CCOC(=O)c1sc(NC(=O)/C=C/c2ccccc2)nc1C	0.889	-120.5	2.21*	11.1	1.4	-43.8	1.2
Cc1nc2c3ccccc3nc(NNC(=O)CCC(=O)N3CCN(c4ccccc4)CC3)n2n1	0.919	-128.1	2.28*	8.1	·	·	-42.3
COc1ccc(NC(=O)CN(C)CC(=O)N2CC(=O)Nc3ccccc32)cc1	0.959	-12.3	1.12	4.1	·	·	·
SMILES	mIAP activ	hIAP block	hIAP activ	mIAP inh	bIAP activator	bIAP inhibitor	hIAP act confirm
NC(=O)c1ccc[n+](Cc2ccc(-c3ccccc3)cc2)c1	0.92	25.3	0.747	8.0	·	·	·
CC(C)(C)NCC(=O)c1c[nH]c2ccccc12	1.15	-108.3	2.08*	-14.9	0.9	9.8	-58.1
CC(C)NC(=O)Nc1ccc2c(c1)C(=O)N([C@H](C)CO)C[C@H](C)[C@@H](CN(C)C(=O)NC1CCCCC1)O2	1.08	0.1	0.999	-8.0	·	·	·
O=C(COc1ccc2c3c(c(=O)oc2c1)CCCC3)N1CCN(c2ccccc2)CC1	0.965	36.9*	0.631	3.5	·	·	-27.5
CN(CC(=O)Nc1ccccc1Cl)C(=O)c1ccc(-c2cccc(C(F)(F)F)c2)o1	1.06	-12.3	1.12	-5.9	·	·	·
O=C1CC2CCCN2C=C1I (stereo not given)	1.02	-8.3	1.08	-2.0	·	·	·
COCC(=O)Nc1nnc(SCC(=O)N2C(C)CCCC2C)s1 (stereo not given)	1.04	7.1	0.929	-3.7	·	·	·
COc1ccccc1OCC(=O)NNC(=O)CCCC(=O)NNC(=O)COc1ccccc1OC	0.849	23.5	0.765	15.1	·	·	·
CCN(CC)C(=O)C(=O)N/N=C/c1ccc(Cl)cc1Cl	0.993	-112.0	2.12*	0.7	1	3.8	-41.8
Cc1c(C(=O)NNC(=S)Nc2ccc(S(N)(=O)=O)cc2)oc2ccccc12	0.813	-105.4	2.05*	18.7	·	·	-5.2
Cc1ccc(NC(=O)c2[nH]cnc2C(=O)NN)cc1	0.975	-111.2	2.11*	2.5	1.3	-26.2	2.0
COC(=O)C(Cc1c[nH]c2ccccc12)NC(=O)C(=O)c1c[nH]c2ccccc12 (stereo not given)	0.821	-36.9	1.37	17.9	·	·	·
COCC(=O)N1CCC(Oc2ccc(C(=O)NCc3cc(C)no3)cc2)CC1	1.06	36.0*	0.64	-6.0	·	·	-4.0
Cn1cc(CN2CCC(n3nccc3NC(=O)CCc3ccccc3)CC2)cn1	1.04	-13.1	1.13	-4.1	·	·	·
CC(=O)NC1C(=O)Nc2c(C)cc(C)cc21 (stereo not given)	0.986	-1.2	1.01	1.4	1	4.5	·
CC1Cn2c(nnc2-c2ccc(F)cc2)S1 (stereo not given)	1.1	-0.5	1	-9.7	1	3.5	·
CN1C(=O)CSc2ccc(NC(=O)NCc3ccccc3)cc21	1.34	-10.5	1.1	-34.0	1	3.0	·
CCOCCCNC(=O)CCC(=O)NNc1nc2ccccc2c2nc(-c3ccccc3)nn12	0.834	-109.0	2.09*	16.6	0.9	7.7	48.4
Cc1nn(C)cc1/C=N\NC(=O)c1ccc2c(c1)c(C)c(C)n2Cc1ccccc1	2.3*	-20.3	1.2	-129.7	8.3*	i	·
CC12CCC(C(=O)Nc3nc4ccccc4s3)(OC1=O)C2(C)C (stereo not given)	0.987	-5.1	1.05	1.3	1	4.1	·
CCc1ccc(S(=O)(=O)/N=C2\C=C(NS(=O)(=O)c3ccccc3)C(=O)c3ccccc32)cc1	0.874	36.1*	0.639	12.6	·	·	-21.8
COc1cccc(-c2nc(CS(=O)(=O)CC(=O)Nc3cc(OC)ccc3OC)c(C)o2)c1	0.974	36.5*	0.635	2.6	·	·	31.5

Screening data deposited in PubChem by Sanford-Burnham Center for Chemical Genomics.
